The source of these data is publication PMC3694763 (Angewandte Chemie (International Ed. in English), 2012).

Test [1] deals with plasmin (Homo sapiens, UniProt P00747). In words: Determination of kcat/Km, cleavage by plasmin. The settings on record: for selectivity for thrombin over plasmin (ratio of kcat/Km): kcat/Km thrombin versus plasmin. The class given is biochemical.
The target in test [2] is factor Xa (Homo sapiens, UniProt P00742). In words: Determination of kcat/Km, cleavage by factor Xa. The class given is biochemical. The settings on record: for kcat/Km for factor Xa: 150 mM NaCl, 20 mM Tris pH 7.5, 2 mM CaCl2, 1% BSA, 37°C, Cy5 fluorescence.
Sequence of factor Xa (P00742 41-179 limits assumed): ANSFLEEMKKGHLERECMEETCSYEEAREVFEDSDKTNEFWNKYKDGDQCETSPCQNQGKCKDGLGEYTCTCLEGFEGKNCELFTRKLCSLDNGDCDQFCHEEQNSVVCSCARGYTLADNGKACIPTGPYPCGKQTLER
Sequence of factor Xa (P00742 235-488 limits assumed): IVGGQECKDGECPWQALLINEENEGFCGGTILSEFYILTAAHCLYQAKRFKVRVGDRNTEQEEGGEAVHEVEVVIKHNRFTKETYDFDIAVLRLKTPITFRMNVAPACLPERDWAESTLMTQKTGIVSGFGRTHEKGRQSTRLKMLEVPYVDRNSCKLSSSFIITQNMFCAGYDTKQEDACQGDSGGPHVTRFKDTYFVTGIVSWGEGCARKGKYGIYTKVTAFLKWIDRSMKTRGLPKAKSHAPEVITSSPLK
Test [3] deals with T1, thrombin (Homo sapiens, UniProt P00734). The class given is biochemical. The settings on record: probe diluted in mouse plasma. In short, it runs like this: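 Probe construction: Cy5 sits on the polycationic domain and the Cy7 acceptor on the polyanionic domain, joined by a thrombin-cleavable linker, so the intact probe undergoes FRET. Emission spectra were recorded in mouse plasma in a cuvette spectrofluorometer before and after adding purified thrombin. Cy5 emission peaks near 670 nm and Cy7 re-emission near 780 nm.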

Test [4] has as its target thrombin activity in developing blood clots (Mus musculus, UniProt P19221). As to the kind of experiment: Tail-clip model, ratiometric Cy5/Cy7 imaging of developing blood clots. The class given is in vivo. The settings on record: mouse tail clot.
Test [5] deals with pro-coagulation enzymes (thrombin, plasmin, factor Xa). The class given is biochemical. The settings on record: 1 µM RACPP, 50 nM enzyme, 37°C; tricine gel, Cy5/Cy7 ratio image. In short, it runs like this:
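Each ratiometric probe was incubated separately with purified enzyme for set times. Cleavage products were separated on tricine-SDS polyacrylamide gels. Gels were imaged multispectrally with 620 nm excitation, collecting Cy5 (660–720 nm) and Cy7 (760–830 nm) emission. Cy5 images were divided by Cy7 images and pseudocoloured from blue (ratio minimum) to red (ratio maximum).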

In test [6] the target is T1, thrombin. In words: Determination of kcat/Km, cleavage by thrombin. The class given is biochemical. The settings on record: PPRSFL replaced with norleucine-TPRSFL.
Test [7] has as its target MMP-9 (Homo sapiens, UniProt P14780). As to the kind of experiment: Addition of purified MMP-9 to developing blood pools of injected mice. The class given is in vivo, mouse. The conditions noted are these: blood pool of injected mice; MMP-9 1 µl of 1.5 µM, 10 minutes.

Sequence of plasmin (P00747 97-580 limits assumed, species assumed): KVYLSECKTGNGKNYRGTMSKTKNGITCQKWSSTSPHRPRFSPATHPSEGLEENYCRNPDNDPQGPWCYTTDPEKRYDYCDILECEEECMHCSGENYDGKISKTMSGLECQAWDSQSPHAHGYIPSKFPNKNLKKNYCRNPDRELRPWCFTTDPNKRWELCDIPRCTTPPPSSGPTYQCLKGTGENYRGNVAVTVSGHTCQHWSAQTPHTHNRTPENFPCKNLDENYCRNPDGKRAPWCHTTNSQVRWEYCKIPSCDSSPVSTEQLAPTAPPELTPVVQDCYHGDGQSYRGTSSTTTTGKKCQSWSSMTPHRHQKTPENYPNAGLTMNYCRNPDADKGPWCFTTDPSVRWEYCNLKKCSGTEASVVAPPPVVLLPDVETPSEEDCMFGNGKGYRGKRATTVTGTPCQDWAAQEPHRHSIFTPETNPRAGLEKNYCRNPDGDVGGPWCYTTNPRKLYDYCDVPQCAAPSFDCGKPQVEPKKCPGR
Sequence of plasmin (P00747 581-810 limits assumed, species assumed): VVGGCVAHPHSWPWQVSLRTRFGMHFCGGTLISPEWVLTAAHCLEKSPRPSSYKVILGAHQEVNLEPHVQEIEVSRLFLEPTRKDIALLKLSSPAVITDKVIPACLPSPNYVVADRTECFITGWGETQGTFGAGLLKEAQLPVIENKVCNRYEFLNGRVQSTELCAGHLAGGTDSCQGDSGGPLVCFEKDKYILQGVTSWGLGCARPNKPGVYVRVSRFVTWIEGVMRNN
Sequence of MMP-9 (P14780 107-707): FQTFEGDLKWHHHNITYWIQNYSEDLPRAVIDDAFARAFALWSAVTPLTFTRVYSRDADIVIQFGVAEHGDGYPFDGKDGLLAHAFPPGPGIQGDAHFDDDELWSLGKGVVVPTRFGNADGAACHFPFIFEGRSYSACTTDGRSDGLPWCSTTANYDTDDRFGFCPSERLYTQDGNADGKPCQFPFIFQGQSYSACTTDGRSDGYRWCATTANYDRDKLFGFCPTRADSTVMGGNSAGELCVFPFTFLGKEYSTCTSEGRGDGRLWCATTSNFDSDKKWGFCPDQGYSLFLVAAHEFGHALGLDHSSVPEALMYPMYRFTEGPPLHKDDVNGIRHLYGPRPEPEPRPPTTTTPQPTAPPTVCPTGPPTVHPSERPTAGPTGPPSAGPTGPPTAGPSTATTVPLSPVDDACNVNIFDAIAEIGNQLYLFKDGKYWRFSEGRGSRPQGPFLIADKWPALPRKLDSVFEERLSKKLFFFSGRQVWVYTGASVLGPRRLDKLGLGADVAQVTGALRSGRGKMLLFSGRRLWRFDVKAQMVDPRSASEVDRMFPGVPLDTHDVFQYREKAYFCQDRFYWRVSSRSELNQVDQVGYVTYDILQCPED

In the case of “Cy7-NH-e9-c(S-Peg12)oDPRSFL-r9-c(Cy5)-CONH2 [RACPPDPRSFL]”, the kcat/Km for plasmin in test [1] (150 mM NaCl, 20 mM Tris pH 7.5, 2 mM CaCl2, 1% BSA, 37°C, Cy5 fluorescence) was 10000 M⁻¹ s⁻¹. For the same substance, the “selectivity for thrombin over plasmin (ratio of kcat/Km)” value in test [1] is given as “less than 2 fold”. The “kcat/Km for factor Xa” value in test [2] came out at 6200 M⁻¹ s⁻¹. In addition, the “selectivity for thrombin over factor Xa (ratio of kcat/Km)” value in test [2] (kcat/Km thrombin versus factor Xa) is recorded as “less than 2 fold”.

Consider “Cy7-NH-e9-c(S-Peg12)oPPRSFL-r9-c(Cy5)-CONH2 [RACPPPPRSFL]”, for which, in test [3] (cuvet spectrofluorometer), the “change in the Cy5/Cy7 emission ratio on addition of purified thrombin” value amounted to 34 fold. For the same substance, the “increase in Cy5 emission on addition of purified thrombin” value in test [3] (approx. 670 nm) came out at 8.8 fold. The “decrease in Cy7 re-emission on addition of purified thrombin” value in test [3] (approx. 780 nm) is reported as 3.8 fold. In test [1], the “selectivity for thrombin over plasmin (ratio of kcat/Km)” value amounted to 14.3 fold. Further, the “change in Cy5/Cy7 ratio from one to five minutes post injury” value in test [4] (10 nmol) is listed as “no significant change”. In test [4] (10 nmol probe), the “time post injury at which a Cy5/Cy7 ratio increase was detectable” value worked out at 10 min. The “kcat/Km for factor Xa” value in test [2] is “no detectable activity”. For the same substance, the “cleavage by thrombin, plasmin, factor Xa on SDS-PAGE (selectivity)” value in test [5] is recorded as “selective for thrombin”.

Take lepirudin [reference compound]: the “effect on cleavage and ratio change of RACPPNleTPRSFL” value in test [4] (lepirudin 0.5 mg/mouse immediately prior to probe injection) is “inhibited the cleavage and ratio change”.

Regarding “Cy7-NH-e9-c(S-Peg12)oNLeTPRSFL-r9-c(Cy5)-CONH2 [RACPPNleTPRSFL]”, the “acceleration of thrombin cleavage relative to RACPPPPRSFL” value in test [6] was “approximately 90 fold”. Besides, the “selectivity for thrombin over plasmin (ratio of kcat/Km)” value in test [1] amounted to 52.5 fold. In addition, in test [4] (10 nmol), the “Cy5/Cy7 ratio at 15 minutes post injury” value is 7.2 and the “change of Cy5/Cy7 ratio at 15 minutes post injury” value is given as “tenfold”. For the same substance, in test [4] (10 nmol, n = 3, mean (±SD)), the “Cy5/Cy7 ratio at one minute post injury” value is reported as 0.75(±0.11). Further, the “Cy5/Cy7 ratio at five minutes post injury” value in test [4] (10 nmol, n = 3, p = 0.01 vs one minute) is listed as 3.1(±0.45).

On to “Cy7-NH-e9-c(S-Peg12)oPLGC(Me)AG-r9-c(Cy5)-CONH2 [RACPPPLGC(Me)AG]”, for which the “Cy5/Cy7 emission ratio at the wound site over 40 minutes of clotting” value in test [4] (10 nmol control probe) was “low and stable”. For the same substance, the “cleavage by thrombin, plasmin, factor Xa on SDS-PAGE (selectivity)” value in test [5] is “not cleaved by any of the pro-coagulation enzymes”. In addition, the “ratiometric contrast after local addition of purified MMP-9” value in test [7] was “spectacular local ratiometric contrast”.
